This is a sample that favours compounds with a hit; in the whole collection about 3.1% have one here.
Cneo AK release – causes C. neoformans cell lysis | hit rate 0.2% among 360,000 | adenylate kinase release luminescence, 4 h; normalised: neutral wells 0, clomiphene wells 100 | lysis activity, % at 15 µM;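 active = mean lysis activity across replicates of at least 80%, whatever share of replicates individually reach that level; inactive = mean lysis activity below 80%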
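Test system: log-phase Cryptococcus neoformans yeast cells; Quantity: yeast cell density of 5 × 10^6 cells/mL; Buffer or medium: YPD; Doses: single compound concentration per well; Timing: 4 h at 37 °C static, read 1 h later; Measured by: AK luminescence; Read-out basis: lysis from increased AK signal; Control set: Clomiphene as positive control.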
E-selectin induc – E-selectin induction on HUVECs. P16581. HUVEC E-selectin immunofluorescence imaging; normalized: neutral wells 0, TNF-alpha wells 100. activation, % at 7.58 µM. hit rate 0.37% among 260,000. AID 686992;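 active = mean E-selectin-positive cell signal at least 10% of the positive control, reached in at least 60% of replicates, without over 20% cell loss; inconclusive = no rule given, readout overlaps actives, possibly toxicity-flagged; inactive = the rest, including those meeting only one limit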
Target sequence (P16581 whole entry, looked up): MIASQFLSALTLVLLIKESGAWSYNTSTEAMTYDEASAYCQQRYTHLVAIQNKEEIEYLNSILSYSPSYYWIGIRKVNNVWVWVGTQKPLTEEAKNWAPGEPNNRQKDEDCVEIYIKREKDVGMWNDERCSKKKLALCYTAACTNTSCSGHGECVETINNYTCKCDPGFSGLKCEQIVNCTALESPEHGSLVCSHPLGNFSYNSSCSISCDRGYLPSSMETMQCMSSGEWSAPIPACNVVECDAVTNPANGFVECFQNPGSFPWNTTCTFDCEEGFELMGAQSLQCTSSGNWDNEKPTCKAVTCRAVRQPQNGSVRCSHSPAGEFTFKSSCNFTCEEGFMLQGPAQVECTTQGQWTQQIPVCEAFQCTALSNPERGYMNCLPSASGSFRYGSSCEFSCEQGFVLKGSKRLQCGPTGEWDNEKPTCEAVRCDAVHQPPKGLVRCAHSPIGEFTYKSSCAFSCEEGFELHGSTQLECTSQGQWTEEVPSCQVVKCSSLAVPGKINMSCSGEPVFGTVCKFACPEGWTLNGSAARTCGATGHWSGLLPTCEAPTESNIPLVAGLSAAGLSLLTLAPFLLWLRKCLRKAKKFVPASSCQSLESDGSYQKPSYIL
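material = human umbilical vein endothelial cells (HUVEC), E-selectin induction | quantity = 3,000 cells/well | medium = EGM-2 growth medium on 0.1% gelatin-coated wells | technique = immunofluorescence imaging | read-out basis = % PE-positive cells | control set = TNF-alpha positive control, DMSO neutral control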
DENV2 CPE rescue – DENV2-induced cell death inhibition; DENV2-infected cells, cytopathic effect rescue, plate reader; CPE inhibition, % at 9.99 µM; hit rate 1.7% among 350,000; in the data active = CPE inhibition above about 20%, passing the limit was not always enough; inconclusive = no clear call, values can overlap the other calls; tested in BHK-21 cells
Ecoli rRNA inh – inhibits bacterial ribosomal RNA function over humanized ribosomes | E. coli WT GFP vs humanized-ribosome RFP mutants, fluorescence, 24 h; stronger effect = lower value; DMSO median 0, no signal -100 | GFP signal change (wild-type ribosome), % (test concentration not listed) | hit rate 1.6% among 350,000;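 active = significant combined selectivity score with lowered wild-type GFP, culture density cut under 30%, mutant RFP and density less affected; inactive = any of these conditions unmet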
miR122 inh – inhibitors of miR-122 in Huh7 cells; Huh7 miR-122 Renilla luciferase sensor, 48 h; neutral wells = 0, positive control = 100; activation (reporter increase), % at 12.5 µM; hit rate 0.3% among 340,000; AID 602342;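 active = mean replicate activation score at least 90 and every replicate individually at or above 90; inconclusive = only one of the two criteria met; inactive = neither criterion met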;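 note: higher luciferase means less miR-122 activity so hits act as miR-122 inhibitors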
Hits are given with their value.

`CCc1nnc(NC(=O)c2ccc(NS(=O)(=O)c3ccccc3)cc2)s1` gave Cneo AK release inactive and miR122 inh 212.
For Cc1nn(C)cc1NC(=O)C[C@H]1CC[C@H]2[C@@H](COc3ccc(NC(=O)NC(C)C)cc3C(=O)N2C)O1 the results were Cneo AK release inactive, E-selectin induc inactive, DENV2 CPE rescue inconclusive, Ecoli rRNA inh inactive and miR122 inh inactive.
COc1ccc(NS(=O)(=O)c2cc3c(cc2C)N(C)CCO3)cc1 was read as Cneo AK release inactive, DENV2 CPE rescue inactive, Ecoli rRNA inh inactive and miR122 inh 95.
For C[C@@H]1CN([C@H](C)CO)C(=O)c2cccc(NC(=O)NC3CCCCC3)c2O[C@H]1CN(C)C the results were Cneo AK release inactive, E-selectin induc inactive, DENV2 CPE rescue inactive, Ecoli rRNA inh inactive and miR122 inh inactive.
Screening CC1(C)COC(c2cc([N+](=O)[O-])ccc2Cl)=N1 returned Cneo AK release inactive and miR122 inh inactive.
For Cc1ccccc1N=C1Nc2ccccc2N[C@]12C[C@H]1CCC(=O)N3CC[C@@H](C2)[C@@H]13 the results were Cneo AK release inactive, E-selectin induc inactive, DENV2 CPE rescue 148, Ecoli rRNA inh inactive and miR122 inh inactive.
`Cc1ccc(S(=O)(=O)Nc2ccc3c(c2)C(=O)N([C@H](C)CO)C[C@H](C)[C@H](CN(C)Cc2ccc(C(F)(F)F)cc2)OCCCC[C@@H](C)O3)cc1` gave Cneo AK release inactive, DENV2 CPE rescue 26, Ecoli rRNA inh inactive and miR122 inh inactive.
COc1ccc2c3c(n(C)c2c1)[C@H](CO)N(C)CC31CCN(S(C)(=O)=O)CC1 was read as Ecoli rRNA inh inactive.
O=C(OCc1c(F)cccc1Cl)c1cc([N+](=O)[O-])ccc1N1CCOCC1 was read as Cneo AK release inactive, E-selectin induc inactive, DENV2 CPE rescue 68, Ecoli rRNA inh inactive and miR122 inh inactive.
Screening Cc1noc(C)c1S(=O)(=O)Nc1ccc2c(c1)C(=O)N([C@H](C)CO)C[C@@H](C)[C@@H](CN(C)C(=O)NC(C)C)OCCCC[C@H](C)O2 returned Cneo AK release inactive, DENV2 CPE rescue inactive, Ecoli rRNA inh inactive and miR122 inh inactive.
`CCc1cnc(N2[C@@H](C#N)[C@@H](c3ccccc3C3=CCCC3)[C@@H]2CO)s1` gave E-selectin induc inactive, DENV2 CPE rescue 20.4 and Ecoli rRNA inh inactive.
For C[C@H]1CC=CC[C@@H](c2cccc(Cl)c2)NC(=O)[C@H](C)N(C)C(=O)c2ccccc2O1 (mixture of isomers) the results were Ecoli rRNA inh inactive.
Screening Cc1ccc(-c2nnc(N3CCN(C(=O)c4cccs4)CC3)c3ccccc23)cc1 returned DENV2 CPE rescue inactive and Ecoli rRNA inh inactive.
Screening COc1ccc2c(c1)C(=O)[C@@H](O)[C@H](c1ccc(OC)c(Br)c1)O2 returned Cneo AK release inactive and miR122 inh inactive.
COc1ccc(NC(=O)Nc2ccc3c(c2)C(=O)N([C@@H](C)CO)C[C@@H](C)[C@@H](CN(C)C(=O)C2CCCCC2)OCCCC[C@H](C)O3)cc1 was read as Cneo AK release inactive, E-selectin induc inactive, DENV2 CPE rescue inactive, Ecoli rRNA inh inactive and miR122 inh inactive.
`O=C(c1cc(-c2cccs2)on1)N1CCCc2ccccc21` gave Cneo AK release inactive, E-selectin induc inactive, DENV2 CPE rescue 85.2, Ecoli rRNA inh inactive and miR122 inh inactive.
Screening C(=C\c1ccccc1)/C=N/N1CCN(Cc2ccccc2)CC1 returned E-selectin induc inactive, DENV2 CPE rescue inactive and Ecoli rRNA inh -25.1.
`COCC(=O)Nc1ccc2c(c1)[C@H]1C[C@@H](CC(=O)NCc3ccc(-c4ccccc4)cc3)O[C@H](CO)[C@H]1O2` gave Cneo AK release inactive, E-selectin induc inactive, DENV2 CPE rescue inactive, Ecoli rRNA inh inactive and miR122 inh inactive.
For COc1cc(C(=O)NCCOc2ccccc2)cc(OC)c1OC the results were Cneo AK release inactive, E-selectin induc inactive, DENV2 CPE rescue inactive, Ecoli rRNA inh inactive and miR122 inh inactive.
`CC(Oc1ccccc1)C(=O)N=Nc1c(O)[nH]c2ccc([N+](=O)[O-])cc12` (stereo not drawn) gave E-selectin induc inactive, DENV2 CPE rescue inactive, Ecoli rRNA inh inactive and miR122 inh 232.
Screening C[C@@H]1CCCCO[C@H](CN(C)Cc2ccncc2)[C@H](C)CN([C@H](C)CO)C(=O)c2cc(NC(=O)Nc3ccc(C(F)(F)F)cc3)ccc2O1 returned Cneo AK release inactive, E-selectin induc inactive, DENV2 CPE rescue inactive, Ecoli rRNA inh inactive and miR122 inh inactive.
For O=C1c2ccccc2/C(=C\c2ccc(Br)s2)N1c1ccccc1 the results were Cneo AK release inactive, DENV2 CPE rescue inactive, Ecoli rRNA inh inactive and miR122 inh inactive.
For C[C@H](CO)N1C[C@H](C)[C@@H](CN(C)S(=O)(=O)c2ccc(F)cc2)Oc2cc(-c3cccc(F)c3)ccc2S1(=O)=O the results were Cneo AK release inactive, E-selectin induc inactive, DENV2 CPE rescue inactive, Ecoli rRNA inh inactive and miR122 inh inactive.
Cc1ccc2[nH]c(-c3ccccc3)cc(=O)c2c1 was read as Cneo AK release inactive, E-selectin induc inactive, DENV2 CPE rescue 111.5, Ecoli rRNA inh inactive and miR122 inh inactive.
Screening O=C(c1ccccc1F)N1CC(=O)N2[C@H](CO)[C@@H](c3ccc(C#Cc4ccc(F)cc4)cc3)[C@H]2C1 returned E-selectin induc inactive, DENV2 CPE rescue inconclusive and Ecoli rRNA inh inactive.
CCCC#Cc1ccc2c(c1)O[C@@H](CN(C)Cc1ccc3c(c1)OCO3)[C@@H](C)CN([C@H](C)CO)S2(=O)=O was read as Cneo AK release inactive, E-selectin induc inactive, DENV2 CPE rescue inactive, Ecoli rRNA inh inactive and miR122 inh inactive.
C/C(=N\S(=O)(=O)c1ccc(C)cc1)N1CCN(S(=O)(=O)c2ccccc2)C1C(C)C (stereo not drawn) was read as Cneo AK release inactive, DENV2 CPE rescue inactive, Ecoli rRNA inh -27 and miR122 inh inactive.
N#C[C@@H]1[C@@H](c2ccc(C#Cc3ccccc3F)cc2)[C@@H](CO)N1C(=O)C1CCC1 was read as Cneo AK release inactive, E-selectin induc inactive, DENV2 CPE rescue 51.2 and Ecoli rRNA inh inactive.
For C[C@@H]1CN([C@@H](C)CO)C(=O)c2cc(NS(=O)(=O)c3ccccc3)ccc2O[C@@H](C)CCCCO[C@H]1CN(C)C(=O)Nc1cccc2ccccc12 the results were Cneo AK release inactive, DENV2 CPE rescue inconclusive, Ecoli rRNA inh inactive and miR122 inh inactive.
For O=C(Cc1cccnc1)N1CC[C@H]2[C@H](CO)Nc3ccc(C#Cc4cccc(F)c4)cc3[C@H]21 the results were E-selectin induc inactive, DENV2 CPE rescue 62.5 and Ecoli rRNA inh inactive.
Screening O=C(c1cccnc1)N1CC(=O)N2[C@H](C1)[C@@H](c1ccc(/C=C/c3ccccc3)cc1)[C@@H]2CO returned E-selectin induc inactive, DENV2 CPE rescue inactive and Ecoli rRNA inh inactive.
Screening Cc1ccc(-c2cc(C(=O)NCC3CCCO3)no2)cc1 (stereo not drawn) returned Cneo AK release inactive and miR122 inh inactive.
`O=S(=O)(Nc1cccnc1)c1ccc(F)cc1` gave Cneo AK release inactive, DENV2 CPE rescue inactive, Ecoli rRNA inh inactive and miR122 inh inactive.
`Cc1cc(C)c(NC(=O)C2CCC(=O)N2)c(C)c1` (stereo not drawn) gave Cneo AK release 735, DENV2 CPE rescue inactive, Ecoli rRNA inh inactive and miR122 inh inactive.

High-throughput results as filed in PubChem BioAssay.
